According to ChEMBL document CHEMBL1944548, “Discovery of kinase spectrum selective macrocycle (16E)-14-methyl-20-oxa-5,7,14,26-tetraazatetracyclo[19.3.1.1(2,6).1(8,12)]heptacosa-1(25),2(26),3,5,8(27),9,11,16,21,23-decaene (SB1317/TG02), a potent inhibitor of cyclin dependent kinases (CDKs), Janus kinase 2 (JAK2), and fms-like tyrosine …” (J Med Chem, 2012):
Values after ≈ are worked out from the molar mass of the structure shown.

Columns and labels:
[1] = test system: Ramos; test: Antitumor activity against human Ramos cells xenografted in BALB/c nude mouse assessed as tumor growth inhibition at 15 mg/kg, ip qd on a 5 days on 5 days off schedule for 15 days; type: functional; conditions: route intraperitoneal, read-out: GI
[2] = biological target: Cytochrome P450 2D6 (Homo sapiens, UniProt P10635); test: Inhibition of CYP2D6 in human liver microsomes using dextromethorphan as substrate after 30 mins by LC-MS/MS analysis; type: ADME, Microsome
Cytochrome P450 2D6, sequence (P10635 whole entry): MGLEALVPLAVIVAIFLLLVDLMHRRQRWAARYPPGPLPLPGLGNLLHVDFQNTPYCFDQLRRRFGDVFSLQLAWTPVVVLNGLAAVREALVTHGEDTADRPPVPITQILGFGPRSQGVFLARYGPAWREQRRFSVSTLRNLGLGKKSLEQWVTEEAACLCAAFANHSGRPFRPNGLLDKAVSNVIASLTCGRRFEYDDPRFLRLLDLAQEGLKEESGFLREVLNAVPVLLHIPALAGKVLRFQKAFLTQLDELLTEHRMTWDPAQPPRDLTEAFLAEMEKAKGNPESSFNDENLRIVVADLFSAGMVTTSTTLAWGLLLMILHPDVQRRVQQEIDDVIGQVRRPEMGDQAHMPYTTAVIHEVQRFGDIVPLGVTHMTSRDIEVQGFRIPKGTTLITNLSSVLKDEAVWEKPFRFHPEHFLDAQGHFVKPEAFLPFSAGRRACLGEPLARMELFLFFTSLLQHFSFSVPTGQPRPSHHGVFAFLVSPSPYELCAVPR
Method in brief: (§1)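 Human liver microsomes with 1 mM NADPH at 37 °C. Test concentrations 0.05, 0.25, 0.5, 2.5, 5 and 25 μM; final DMSO 0.35%. CYP1A: 0.25 mg/mL microsomes, ethoxyresorufin 0.5 μM, 5 min. CYP2D6: 0.5 mg/mL microsomes, dextromethorphan 5 μM, 30 min. IC50 from the fall in metabolite formation versus vehicle control. Selective inhibitors served as positive controls.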

[3] = Apparent permeability of the compound from basolateral to apical side in human Caco2 cells at 5 uM after 21 to 28 days by LC/MS analysis; type: ADME, cell-based; conditions: Caco-2
Method in brief: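 5 μM in HBSS (DMSO <1%) dosed apical or basolateral on 21−28-day confluent Caco-2 monolayers, both sides pH 7.4. Sampled at 2 h, quantified by LC/MS with four-point calibration. Monolayer integrity checked by pre-experiment TEER (450−650 Ωcm2) and Lucifer yellow; efflux ratio = Papp B→A / Papp A→B.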

[4] = biological target: Cytochrome P450 2C9 (Homo sapiens, UniProt P11712); test: Inhibition of CYP2C9 in human liver microsomes using Tolbutamide as substrate after 60 mins by LC-MS/MS analysis; type: ADME, Microsome
Cytochrome P450 2C9, sequence (P11712 whole entry): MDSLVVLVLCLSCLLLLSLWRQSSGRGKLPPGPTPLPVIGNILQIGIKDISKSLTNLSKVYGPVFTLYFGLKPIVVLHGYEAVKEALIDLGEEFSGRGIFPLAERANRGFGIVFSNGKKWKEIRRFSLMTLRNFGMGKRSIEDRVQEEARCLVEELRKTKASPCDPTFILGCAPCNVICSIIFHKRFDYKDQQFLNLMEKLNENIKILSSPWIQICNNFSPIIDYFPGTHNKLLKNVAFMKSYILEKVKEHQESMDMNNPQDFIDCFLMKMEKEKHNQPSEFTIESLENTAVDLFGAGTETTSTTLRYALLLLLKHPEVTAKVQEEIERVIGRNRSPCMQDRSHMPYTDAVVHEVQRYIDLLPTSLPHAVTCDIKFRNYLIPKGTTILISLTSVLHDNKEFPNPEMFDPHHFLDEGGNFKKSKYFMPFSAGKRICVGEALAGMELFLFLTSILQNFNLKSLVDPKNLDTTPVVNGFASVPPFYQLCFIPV
Method in brief: (§2)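 Human liver microsomes (0.5 mg/mL for CYP2C19, 1 mg/mL for CYP2C9), NADPH 1 mM, test at 0.05−25 μM (DMSO 0.35% final), 37 °C; probes mephenytoin 25 μM (CYP2C19) and tolbutamide 120 μM (CYP2C9), 60 min each. IC50 from decrease in metabolite formation vs vehicle.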

[5] = Half life in dog liver microsomes at 5 uM by LC-MS/MS analysis; type: ADME, Canis lupus familiaris, Microsome
Method in brief: (§3)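 5 μM with mouse, rat, dog or human liver microsomes (~0.87 mg/mL), 50 mM potassium phosphate pH 7.4, NADPH regeneration system, 37 °C.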

[6] = Tmax in BALB/c mouse at 75 mg/kg, po by LC-MS/MS analysis; type: ADME, organism-based; set-up: dose 75 mg/kg, route oral; conditions: in vivo
Method in brief: (§4)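 Male BALB/c mice (~10−12 weeks, 17−22 g) gavaged with 75 mg/kg as a suspension in 0.5% methylcellulose/0.1% Tween 80. Serial blood by cardiac puncture over 0−24 h into K3EDTA, plasma stored at −70 °C, LC−MS/MS; parameters by noncompartmental analysis.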

[7] = Cmax in BALB/c mouse at 75 mg/kg, po by LC-MS/MS analysis; type: ADME, organism-based; set-up: dose 75 mg/kg, route oral; conditions: in vivo; method in brief: as §4
[8] = Oral bioavailability in Beagle dog at 10 mg/kg by LC-MS/MS analysis; conditions: in vivo
[9] = Solubility of the compound in PBS buffer at 250 uM at pH 7 by UV spectrophotometry; type: physicochemical
[10] = test system: Ramos; test: Antitumor activity against human Ramos cells xenografted in po/ip dosed BALB/c nude mouse assessed as tumor growth inhibition; type: functional, organism-based
Method in brief: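 Female BALB/c nude mice implanted sc in right flank with 7 × 10^6 Ramos cells; dosing began 12 days after inoculation at about 200 mm3, n = 8–10/group. Arms: 75 mg/kg po q.d. 2 days on/5 off in MC/Tween, or 15 mg/kg ip q.d.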

[11] = AUC (0 to infinity) in BALB/c mouse at 75 mg/kg, po by LC-MS/MS analysis; type: ADME, organism-based; set-up: time infinity, dose 75 mg/kg, route oral; conditions: plasma; method in brief: as §4
[12] = test system: HL-60; test: Antiproliferative activity against human HL60 cells after 48 hrs; type: functional, cell-based; conditions: HL-60, 48 h
[13] = test system: HCT-116; test: Antitumor activity against human HCT116 cells xenografted in BALB/c nude mouse assessed as tumor growth inhibition at 75 mg/kg, po qd administered thrice in a week for 15 days; type: functional; conditions: HCT-116, 360 h, read-out: GI
[14] = Half life in human liver microsomes at 5 uM by LC-MS/MS analysis; type: ADME, Microsome; method in brief: as §3
[15] = biological target: T1, Cytochrome P450 1A2 (Homo sapiens, UniProt P05177); test: Inhibition of CYP1A2 in human liver microsomes using ethoxyresorufin as substrate after 5 mins by LC-MS/MS analysis; type: ADME, Microsome; method in brief: as §1
T1 sequence (P05177 whole entry): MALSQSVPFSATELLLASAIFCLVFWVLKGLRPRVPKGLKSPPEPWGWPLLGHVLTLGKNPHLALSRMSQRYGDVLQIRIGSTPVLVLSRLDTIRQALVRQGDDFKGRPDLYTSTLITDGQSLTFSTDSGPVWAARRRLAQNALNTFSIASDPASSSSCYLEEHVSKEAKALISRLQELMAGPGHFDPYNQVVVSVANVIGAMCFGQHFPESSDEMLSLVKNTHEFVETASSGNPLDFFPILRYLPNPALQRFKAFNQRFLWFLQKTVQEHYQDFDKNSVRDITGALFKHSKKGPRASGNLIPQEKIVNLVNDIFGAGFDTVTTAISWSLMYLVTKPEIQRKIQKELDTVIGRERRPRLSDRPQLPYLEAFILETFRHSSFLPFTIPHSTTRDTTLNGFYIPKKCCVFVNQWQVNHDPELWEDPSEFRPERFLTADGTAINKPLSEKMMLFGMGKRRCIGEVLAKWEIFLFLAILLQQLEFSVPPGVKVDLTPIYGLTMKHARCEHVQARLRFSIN

[16] = Half life in mouse liver microsomes at 5 uM by LC-MS/MS analysis; type: ADME, Microsome; method in brief: as §3
[17] = Plasma protein binding in mouse at 1000 ng/ml after 4 hrs by equilibrium dialysis method; type: ADME, cell-free; conditions: read-out: PPB (converted)
Method in brief: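 Equilibrium dialysis of plasma (mouse, dog, human) spiked to 1000 ng/mL against PBS, 4 h at 37 °C. Buffer side extracted in triplicate with MTBE, dried, reconstituted in methanol/water 60:40, measured by LC−MS/MS.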

[18] = test system: DU-145; test: Antiproliferative activity against human DU145 cells after 48 hrs; type: functional, cell-based; conditions: DU-145, 48 h
[19] = biological target: Cytochrome P450 2C19 (Homo sapiens, UniProt P33261); test: Inhibition of CYP2C19 in human liver microsomes using mephenytoin as substrate after 60 mins by LC-MS/MS analysis; type: ADME, Microsome; method in brief: as §2
Cytochrome P450 2C19, sequence (P33261 whole entry): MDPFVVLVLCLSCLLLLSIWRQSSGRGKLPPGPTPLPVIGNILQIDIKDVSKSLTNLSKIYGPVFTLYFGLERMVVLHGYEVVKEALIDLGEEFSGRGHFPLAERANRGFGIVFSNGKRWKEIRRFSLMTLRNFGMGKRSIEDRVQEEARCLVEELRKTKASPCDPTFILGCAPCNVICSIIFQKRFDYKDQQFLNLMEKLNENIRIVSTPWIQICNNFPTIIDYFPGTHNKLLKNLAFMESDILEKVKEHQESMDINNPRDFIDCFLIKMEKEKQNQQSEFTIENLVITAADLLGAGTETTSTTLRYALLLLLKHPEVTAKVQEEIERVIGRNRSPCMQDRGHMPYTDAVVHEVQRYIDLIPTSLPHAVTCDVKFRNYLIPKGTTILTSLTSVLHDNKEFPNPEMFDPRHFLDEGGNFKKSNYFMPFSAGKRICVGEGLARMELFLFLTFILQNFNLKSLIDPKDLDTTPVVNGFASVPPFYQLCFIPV

CN1C/C=C/CCOc2cccc(c2)-c2ccnc(n2)Nc2cccc(c2)C1 [ZOTIRACICLIB] showed an inhibition in vivo at 15 mg/kg [1] of 63%, an IC50 [2] of 950 nM and a Papp B→A at 5 µM [3] of 27.4 ×10⁻⁶ cm/s. The IC50 [4] was > 25 µM, the half-life at 5 µM [5] was 33 min and the Tmax [6] was 30 min. The Cmax [7] was 1030 ng/mL, the bioavailability [8] was 37% and the solubility at 250 µM [9] was 71.8 µg/mL (≈ 193 µM). For the same compound, the “growth inhibition (GI)” value [10] was “Dose-dependent effect”, the AUC(0-inf) [11] was 2520 ng·h/mL and the IC50 [12] was 59 nM. For the same compound, the inhibition in vivo at 75 mg/kg [13] was 82%, the half-life at 5 µM [14] was 45 min and the IC50 [15] was > 25 µM. The half-life at 5 µM [16] was 12 min, the fraction unbound at 4 h, 1000 ng/ml [17] was 0.006 and the IC50 [18] was 140 nM. The IC50 [19] was > 25 µM.
